Experimental data collected from several papers.
Compare with care: the assays were run in different laboratories.
Target: Serine/threonine-protein kinase PAK 6 (PAK6, Homo sapiens, UniProt Q9NQU5)

Cn1cncc1[C@](O)(COc1ccc(C#N)cc1-c1ccc(OC(F)(F)F)cc1)c1ccc(C#N)cc1  remaining binding (cell-free assay; competition with immobilised ligand; 1 µM): 98%
Nc1ncc(-c2nc(N3CCOCC3)nc(N3CCOCC3)n2)c(C(F)F)n1  remaining binding (binding; competition with immobilised ligand; 10 µM): 79%
Cn1cc(-c2cc(F)cc(N3CCn4c(cc5c4CCCC5)C3=O)c2CO)cc(Nc2ccc(N3CCN(C4COC4)CC3)cn2)c1=O  inhibition (enzyme activity; inhibitor; 0.1 µM): 22%
COc1ncccc1-c1cnn2ccc(N3CCN(C(=O)OC(C)C)CC3)nc12  remaining binding (binding; competition with immobilised ligand; 1 µM): 97%
COc1cc(Nc2ncc(F)c(Nc3ccc4c(n3)NC(=O)C(C)(C)O4)n2)cc(OC)c1OC  inhibition (binding; competition with immobilised ligand; 10 µM): 96%
Cc1nn(C)cc1-c1nc2c(N3CCN(Cc4ccc(Cl)cc4)CC3)c(Cl)cnc2[nH]1  remaining binding (binding; competition with immobilised ligand; 1 µM): 100%
Cn1cc(-c2cccc(N3CCc4c(sc5c4CC(C)(C)C5)C3=O)c2CO)cc(Nc2ccncn2)c1=O  inhibition (enzyme activity; inhibitor; 1 µM): -7%
O=c1[nH]c2ccccc2n1C1CCN(Cc2ccc(-c3[nH]c4cc5ncnc5cc4nc3-c3ccccc3)cc2)CC1  remaining signal (cell-free assay; 0.5 µM): 109%
